According to ChEMBL document CHEMBL3352732, “Nannozinones and sorazinones, unprecedented pyrazinones from myxobacteria” (J Nat Prod, 2014):
≈ marks a conversion by molar mass, not a printed value.

Assays:
Trichosporon oleaginosus = experiment: Antimicrobial activity against Trichosporon oleaginosus 11815 after 24 to 48 hrs by serial dilution method; format: functional; conditions: Cutaneotrichosporon oleaginosum
Outline: (§1)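 Yeasts and filamentous fungi tested in MYC medium (1.0% glucose, 1.0% phytone peptone, 50 mM HEPES, pH 7.0). Aliquots of 2 and 20 μL from 1 mg/mL stock, 1:1 serial dilution in 0.15 mL medium in microtiter plates. Incubated at 30 °C with shaking at 160 rpm for 24−48 h. MIC read as the lowest concentration with no visible growth.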

Mucor hiemalis = experiment: Antimicrobial activity against Mucor hiemalis 2656 after 24 to 48 hrs by serial dilution method; format: functional; outline: as §1
L929 = experiment: Cytotoxicity against mouse L929 cells by MTT assay; format: functional, cell-based
Outline: (§2)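 MTT assay in 96-well plates, giving IC50. Media: DMEM for KB-3-1, A431, A549 and L929; F12K for PC-3; RPMI for MCF-7; EBM-2 for HUVEC; McCoy's for SKOV-3. All media had 10% FBS, and cells were kept at 37 °C under 10% CO2. Methanol served as negative control and epothilone A as positive control.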

HUVEC = experiment: Cytotoxicity against HUVEC cells by MTT assay; format: functional, cell-based; conditions: Homo sapiens; outline: as §2
A-431 = experiment: Cytotoxicity against human A431 cells by MTT assay; format: functional, cell-based; outline: as §2
[1] = Cytotoxicity against human PC3 cells by MTT assay; format: functional, cell-based; conditions: PC-3; outline: as §2
[2] = Cytotoxicity against human KB3-1 cells by MTT assay; format: functional, cell-based; conditions: KB 3-1; outline: as §2
MCF7 = experiment: Cytotoxicity against human MCF7 cells by MTT assay; format: functional, cell-based; outline: as §2
A549 = experiment: Cytotoxicity against human A549 cells by MTT assay; format: functional, cell-based; outline: as §2
[3] = Cytotoxicity against human SKOV3 cells by MTT assay; format: functional, cell-based; conditions: SK-OV-3; outline: as §2
Nocardia sp. = experiment: Antimicrobial activity against Nocardia sp. 43069 after 24 to 48 hrs by serial dilution method; format: functional
Outline: (§3)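 Compounds from 1 mg/mL stock, 2 and 20 μL aliquots, serially diluted 1:1 in 0.15 mL medium in microtiter plates. Shaken at 160 rpm, 30 °C, 24−48 h. MIC is the lowest concentration preventing visible growth.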

Staphylococcus aureus = experiment: Antimicrobial activity against Staphylococcus aureus 346 after 24 to 48 hrs by serial dilution method; format: functional; outline: as §3
[4] = system: Mycolicibacterium diernhoferi; experiment: Antimicrobial activity against Mycobacterium diernhoferi 43542 after 24 to 48 hrs by serial dilution method; format: functional; outline: as §3
Paenibacillus polymyxa = experiment: Antimicrobial activity against Paenibacillus polymyxa 36 after 24 to 48 hrs by serial dilution method; format: functional; outline: as §3
Escherichia coli = experiment: Antimicrobial activity against Escherichia coli 1116 after 24 to 48 hrs by serial dilution method; format: functional; outline: as §3
[5] = system: Chromobacterium violaceum; experiment: Antimicrobial activity against Chromobacterium violaceum 30191 after 24 to 48 hrs by serial dilution method; format: functional; outline: as §3
Pseudomonas aeruginosa = experiment: Antimicrobial activity against Pseudomonas aeruginosa 50071 after 24 to 48 hrs by serial dilution method; format: functional; outline: as §3
Saccharomyces cerevisiae = experiment: Antimicrobial activity against Saccharomyces cerevisiae 70449 after 24 to 48 hrs by serial dilution method; format: functional; outline: as §1
Candida albicans = experiment: Antimicrobial activity against Candida albicans 1665 after 24 to 48 hrs by serial dilution method; format: functional; outline: as §1
Wickerhamomyces anomalus = experiment: Antimicrobial activity against Wickerhamomyces anomalus 6766 after 24 to 48 hrs by serial dilution method; format: functional; outline: as §1

In the case of COC(=O)[C@H](CCCCN(O)C(=O)/C=C/c1ccccc1)NC(=O)CC(O)(CC(=O)N[C@@H](CCCCN(O)C(=O)/C=C/c1ccccc1)C(=O)OC)C(=O)O, the MIC (Trichosporon oleaginosus) is reported as 66.6 µg/mL (≈ 86.6 µM), the MIC (Mucor hiemalis) is reported as greater than 66.6 µg/mL and the IC50 (L929) is reported as 1.82 µM. The IC50 (HUVEC) was 0.05 µM, the IC50 (A-431) was 0.1 µM and the IC50 [1] was 0.19 µM. For the same compound, the IC50 [2] was 0.05 µM, the IC50 (MCF7) was 0.22 µM and the IC50 (A549) was 0.12 µM. It also gave an IC50 [3] of 1.95 µM, an MIC (Nocardia sp.) greater than 66.6 µg/mL and an MIC (Staphylococcus aureus) greater than 66.6 µg/mL. For the same compound, the MIC [4] was greater than 66.6 µg/mL, the MIC (Paenibacillus polymyxa) was greater than 66.6 µg/mL and the MIC (Escherichia coli) was greater than 66.6 µg/mL. The MIC [5] was greater than 66.6 µg/mL, the MIC (Pseudomonas aeruginosa) was greater than 66.6 µg/mL and the MIC (Saccharomyces cerevisiae) was greater than 66.6 µg/mL. For the same compound, the MIC (Candida albicans) was 33.3 µg/mL (≈ 43.3 µM) and the MIC (Wickerhamomyces anomalus; Hansenula anomala) was greater than 66.6 µg/mL.

Work on COC(=O)c1c[nH]c2ccccc12 yielded an MIC (Trichosporon oleaginosus) greater than 66.6 µg/mL, an MIC (Mucor hiemalis) greater than 66.6 µg/mL and an IC50 (L929) greater than 56.8 µM. It also gave an IC50 [1] greater than 56.8 µM, an IC50 [2] greater than 56.8 µM and an IC50 (MCF7) greater than 56.8 µM. The IC50 (A549) was greater than 56.8 µM, the IC50 [3] was greater than 56.8 µM and the MIC (Nocardia sp.) was 33.3 µg/mL (≈ 190 µM). It also gave an MIC (Staphylococcus aureus) greater than 66.6 µg/mL, an MIC [4] greater than 66.6 µg/mL and an MIC (Paenibacillus polymyxa) greater than 66.6 µg/mL. For the same compound, the MIC (Escherichia coli) was greater than 66.6 µg/mL, the MIC [5] was greater than 66.6 µg/mL and the MIC (Pseudomonas aeruginosa) was greater than 66.6 µg/mL. It also gave an MIC (Saccharomyces cerevisiae) greater than 66.6 µg/mL, an MIC (Candida albicans) greater than 66.6 µg/mL and an MIC (Wickerhamomyces anomalus; Hansenula anomala) greater than 66.6 µg/mL.

CC(=O)c1c(Cc2ccccc2)[nH]c(=O)c2cccn12 gave an MIC (Trichosporon oleaginosus) greater than 66.6 µg/mL, an MIC (Mucor hiemalis) greater than 66.6 µg/mL and an IC50 (L929) greater than 37.6 µM. The IC50 (HUVEC) was 15.5 µM, the IC50 (A-431) was 8.45 µM and the IC50 [1] was 16.9 µM. For the same compound, the IC50 [2] was 5.3 µM, the IC50 (MCF7) was 14.1 µM and the IC50 (A549) was 8.7 µM. For the same compound, the IC50 [3] was 2.4 µM, the MIC (Nocardia sp.) was 66.6 µg/mL (≈ 250 µM) and the MIC (Staphylococcus aureus) was greater than 66.6 µg/mL. The MIC [4] was greater than 66.6 µg/mL, the MIC (Paenibacillus polymyxa) was greater than 66.6 µg/mL and the MIC (Escherichia coli) was greater than 66.6 µg/mL. The MIC [5] was greater than 66.6 µg/mL, the MIC (Pseudomonas aeruginosa) was greater than 66.6 µg/mL and the MIC (Saccharomyces cerevisiae) was greater than 66.6 µg/mL. It also gave an MIC (Candida albicans) greater than 66.6 µg/mL and an MIC (Wickerhamomyces anomalus; Hansenula anomala) greater than 66.6 µg/mL.

Cc1ccn2c(=O)c3cccn3c(=O)c12 gave an MIC (Trichosporon oleaginosus) greater than 66.6 µg/mL, an MIC (Mucor hiemalis) greater than 66.6 µg/mL and an IC50 (L929) greater than 50 µM. The IC50 [1] was greater than 50 µM, the IC50 [2] was greater than 50 µM and the IC50 (MCF7) was greater than 50 µM. It also gave an IC50 (A549) greater than 50 µM, an IC50 [3] greater than 50 µM and an MIC (Nocardia sp.) of 16.6 µg/mL (≈ 82.9 µM). The MIC (Staphylococcus aureus) was greater than 66.6 µg/mL, the MIC [4] was greater than 66.6 µg/mL and the MIC (Paenibacillus polymyxa) was greater than 66.6 µg/mL. The MIC (Escherichia coli) was greater than 66.6 µg/mL, the MIC [5] was greater than 66.6 µg/mL and the MIC (Pseudomonas aeruginosa) was greater than 66.6 µg/mL. The MIC (Saccharomyces cerevisiae) was greater than 66.6 µg/mL, the MIC (Candida albicans) was greater than 66.6 µg/mL and the MIC (Wickerhamomyces anomalus; Hansenula anomala) was 66.6 µg/mL (≈ 333 µM).

With CN(C)[C@@H]1C(O)=C(C(N)=O)C(=O)[C@@]2(O)C(O)=C3C(=O)c4c(O)cccc4[C@@](C)(O)[C@H]3[C@H](O)[C@@H]12.Cl [OXYTETRACYCLINE HYDROCHLORIDE] the MIC (Nocardia sp.) was 0.52 µg/mL, the MIC (Staphylococcus aureus) was 0.52 µg/mL and the MIC [4] was 0.52 µg/mL. The MIC (Paenibacillus polymyxa) was 6.7 µg/mL, the MIC (Escherichia coli) was 0.42 µg/mL and the MIC [5] was 1 µg/mL.

Compound O=c1cnc(CCc2ccccc2)c2n1CCC2 has an MIC (Trichosporon oleaginosus) of 66.6 µg/mL (≈ 277 µM), an MIC (Mucor hiemalis) of 33.3 µg/mL (≈ 139 µM) and an IC50 (L929) greater than 41.5 µM. For the same compound, the IC50 (HUVEC) was greater than 41.5 µM, the IC50 (A-431) was greater than 41.5 µM and the IC50 [1] was greater than 41.5 µM. It also gave an IC50 [2] greater than 41.5 µM, an IC50 (MCF7) greater than 41.5 µM and an IC50 (A549) greater than 41.5 µM. It also gave an IC50 [3] greater than 41.5 µM, an MIC (Nocardia sp.) of 66.6 µg/mL (≈ 277 µM) and an MIC (Staphylococcus aureus) of 66.6 µg/mL (≈ 277 µM). It also gave an MIC [4] of 33.3 µg/mL (≈ 139 µM), an MIC (Paenibacillus polymyxa) of 66.6 µg/mL (≈ 277 µM) and an MIC (Escherichia coli) of 66.6 µg/mL (≈ 277 µM). For the same compound, the MIC [5] was 66.6 µg/mL (≈ 277 µM), the MIC (Pseudomonas aeruginosa) was 66.6 µg/mL (≈ 277 µM) and the MIC (Saccharomyces cerevisiae) was 66.6 µg/mL (≈ 277 µM). It also gave an MIC (Candida albicans) of 33.3 µg/mL (≈ 139 µM) and an MIC (Wickerhamomyces anomalus; Hansenula anomala) greater than 66.6 µg/mL.

Compound GENTAMICIN has an MIC (Pseudomonas aeruginosa) of 42 µg/mL.

In the case of C/C(=C\c1csc(C)n1)[C@@H]1C[C@@H]2O[C@@H]2CCC[C@H](C)[C@H](O)[C@@H](C)C(=O)C(C)(C)[C@@H](O)CC(=O)O1 [EPOTHILONE A], the IC50 (L929) is reported as 0.0077 µM, the IC50 [1] is reported as 0.0024 µM and the IC50 [2] is reported as 0.0096 µM. For the same compound, the IC50 (MCF7) was 0.0022 µM and the IC50 [3] was 0.0013 µM.

With Cc1nc(Cc2ccccc2)c(O)nc1Cc1ccccc1 the MIC (Trichosporon oleaginosus) was greater than 66.6 µg/mL, the MIC (Mucor hiemalis) was greater than 66.6 µg/mL and the IC50 (L929) was greater than 34.5 µM. It also gave an IC50 [1] greater than 34.5 µM, an IC50 [2] greater than 34.5 µM and an IC50 (MCF7) greater than 34.5 µM. It also gave an IC50 (A549) greater than 34.5 µM, an IC50 [3] greater than 34.5 µM and an MIC (Nocardia sp.) of 67 µg/mL (≈ 231 µM). The MIC (Staphylococcus aureus) was greater than 66.6 µg/mL, the MIC [4] was greater than 66.6 µg/mL and the MIC (Paenibacillus polymyxa) was greater than 66.6 µg/mL. The MIC (Escherichia coli) was greater than 66.6 µg/mL, the MIC [5] was greater than 66.6 µg/mL and the MIC (Pseudomonas aeruginosa) was greater than 66.6 µg/mL. The MIC (Saccharomyces cerevisiae) was greater than 66.6 µg/mL, the MIC (Candida albicans) was greater than 66.6 µg/mL and the MIC (Wickerhamomyces anomalus; Hansenula anomala) was greater than 66.6 µg/mL.

With NYSTATIN the MIC (Trichosporon oleaginosus) was 4.2 µg/mL, the MIC (Mucor hiemalis) was 2.1 µg/mL and the MIC (Saccharomyces cerevisiae) was 16.6 µg/mL. For the same compound, the MIC (Candida albicans) was 8.3 µg/mL and the MIC (Wickerhamomyces anomalus) was 16.6 µg/mL.
